# Screens: PubChem, several laboratories
# This is a sample that favours compounds with a hit; in the whole collection about 3.8% have one here.
# CSC inhib = cancer stem cell viability inhibitors, primary screen, luminescence | cancer stem cell-like cells viability | inhibition, % at 7.5 µM | 1.1% of 300,000 active; in the data active means inhibition above about 75%; tested in HMLE shEcad cells
# ANO1 block = TMEM16A chloride channel inhibitors, primary screen, cell-based, HTS; Anoctamin-1 (Mus musculus), Q8BHY3; HEK293 TMEM16A/YFP iodide influx fluorescence, ionomycin; normalized B-score (activity score, 25-100; higher = stronger inhibition) at 10 µM; 1.2% of 310,000 active; AID 588511, 2011;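 active means ratio plate-corrected score three or more library SD toward inhibition, starting fluorescence score within five deviations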;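 further: score derived from kinetic fluorescence span divided by baseline fluorescence per well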
# Target sequence (Q8BHY3 whole entry, looked up): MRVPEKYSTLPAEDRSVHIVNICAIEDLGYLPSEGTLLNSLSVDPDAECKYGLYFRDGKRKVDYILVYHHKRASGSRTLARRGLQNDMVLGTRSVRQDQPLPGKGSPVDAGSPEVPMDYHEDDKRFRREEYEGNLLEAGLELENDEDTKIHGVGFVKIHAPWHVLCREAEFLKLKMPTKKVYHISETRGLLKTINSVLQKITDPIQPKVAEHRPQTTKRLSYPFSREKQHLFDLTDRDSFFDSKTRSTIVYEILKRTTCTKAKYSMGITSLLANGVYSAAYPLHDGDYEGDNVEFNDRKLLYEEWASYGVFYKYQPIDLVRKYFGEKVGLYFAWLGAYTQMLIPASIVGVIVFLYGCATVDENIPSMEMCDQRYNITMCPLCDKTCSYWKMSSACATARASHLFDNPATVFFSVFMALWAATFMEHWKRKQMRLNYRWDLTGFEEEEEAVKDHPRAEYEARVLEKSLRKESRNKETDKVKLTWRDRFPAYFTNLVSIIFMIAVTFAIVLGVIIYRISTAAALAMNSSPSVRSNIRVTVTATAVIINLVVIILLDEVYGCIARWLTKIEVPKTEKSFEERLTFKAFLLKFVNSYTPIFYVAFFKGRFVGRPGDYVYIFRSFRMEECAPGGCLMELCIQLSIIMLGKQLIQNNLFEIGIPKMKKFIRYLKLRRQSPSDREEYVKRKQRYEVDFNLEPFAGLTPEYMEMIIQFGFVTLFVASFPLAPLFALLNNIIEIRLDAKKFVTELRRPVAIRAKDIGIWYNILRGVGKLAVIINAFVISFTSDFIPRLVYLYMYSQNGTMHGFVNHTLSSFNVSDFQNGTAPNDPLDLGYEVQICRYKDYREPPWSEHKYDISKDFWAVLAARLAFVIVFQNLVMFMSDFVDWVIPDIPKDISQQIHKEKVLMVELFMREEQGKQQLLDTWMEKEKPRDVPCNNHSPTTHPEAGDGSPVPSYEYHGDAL
# TMEM16A act = TMEM16A chloride channel activators or potentiators, primary screen, cell-based, HTS; HEK293 TMEM16A/YFP-H148Q/I152L, iodide quench fluorescence; hits give low values; B-score at 10 µM; 0.3% of 340,000 active; AID 623877, 2012;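 active means fluorescence-ratio B-score plate-corrected deviation score at least 3 library SD below zero, with starting fluorescence score within 5 deviations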;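 further: channel opened by trigger with iodide after compound preincubation; score built on the fluorescence ratio of max minus min over baseline; more negative score means more quench and so TMEM16A activation or potentiation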
# Beta cell apopt = inhibitors of cytokine-induced beta cell apoptosis, primary screen, luminescence; INS-1E cytokine-induced death, ATP luminescence, 48 h; percent of positive-control rescue, neutral wells zero; 0.8% of 300,000 active; AID 435005, 2010; protection from apoptosis, % (test concentration not listed);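 active means Every replicate reaches about 75%, or at least half do and their mean reaches it too, limit read from the data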;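 further: 0% = cytokine-treated negative control wells and 100% = positive control rescue; higher means more ATP so stronger rescue from cytokine killing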
# MC4R barr agon = MC4R agonists recruiting beta-arrestin, primary screen, cell-based, luminescence, agonist arm of biased-ligand search | U2OS MC4R beta-arrestin complementation; percent of melanotan II response, DMSO zero | Melanocortin receptor 4 (Homo sapiens), P32245 | AID 540308, 2011 | 0.98% of 360,000 active | activation, % at 8.9 µM;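 active means activation above a per-plate cutoff, the mean activation of sample wells on that plate plus 3 SD, cut at about 8% in these data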
# MC4R antag cAMP = MC4R antagonists of cAMP signaling, primary screen, cell-based, TR-FRET, antagonist arm of biased-ligand search; MC4R-expressing cells, MTII-stimulated cAMP, LANCE TR-FRET; inhibition, % at 6.5 µM; 0.48% of 360,000 active;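 active means inhibition above its plate's cutoff, the mean of tested wells on that plate plus 3 SD, cut at about 29% in these data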;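 further: 0% = Melanotan II alone and 100% = Melanotan II plus saturating MCL0020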
#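 Test system: U2OS cells stably expressing human melanocortin 4 receptor (MC4R); also added: Melanotan II challenge; compound: 6.5 µM single dose; timing: 30-min compound preincubation, 1-h Melanotan II challenge, 1-h detection, room temperature; signal: Eu-cAMP/anti-cAMP TR-FRET, emission 671 nm; repeats: one well per compound, no replicates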
# Numbers without * were called inactive; i = inactive; · = no result shown.
SMILES,CSC inhib,ANO1 block,TMEM16A act,Beta cell apopt,MC4R barr agon,MC4R antag cAMP
CCOC(=O)CN1CC23C=CC(O2)C(C(=O)NC2CCCCCC2)C3C1=O (stereo unspecified),-9.1,i,i,-7.6,2.6,8.8
CCN1CCN(S(=O)(=O)c2ccc(OC)c(NC(=O)c3ccccc3)c2)CC1,-2.8,i,i,-6.6,1.9,16.8
COC(=O)CSc1nc(N)c(C#N)c(-c2ccc(O)cc2)c1C#N,-2.4,i,i,-8.0,-2.4,-33.5
COc1ccc(/C(C)=N/NC(=O)c2cccc(S(=O)(=O)N3CCCC3)c2)c(O)c1,100.0*,i,i,108.7*,-3.9,0.4
Cc1nc2ccccc2n1Cc1ccc(Br)cc1,-1.2,i,i,96.1*,-2.3,-1.3
COc1ccc(C2=NS(=O)(=O)N(C)C(C(=O)Nc3ccc(C(C)=O)cc3)=C2)cc1OC,-5.5,25*,i,3.3,-1.9,0.5
CCN1C(=O)C(CC(=O)Nc2ccc(OC)cc2)N(CCCN2CCN(c3ccc(F)cc3)CC2)C1=S (stereo unspecified),80.9*,i,i,7.2,1.5,19.4
Cc1cc(C)nc(NC(=O)c2c(F)c(F)c(F)c(C(=O)Nc3cc(C)cc(C)n3)c2F)c1,44.3,i,i,-59.0,-0.7,14.7
Cc1ccc(NC(=O)CSc2nn(-c3ccc(Cl)cc3)c(=S)s2)cc1S(=O)(=O)N(C)C,37.4,100*,i,1.8,1.1,14.0
CC(C)N(C(=O)COC(=O)c1ccccc1C(=O)c1ccc(Cl)c([N+](=O)[O-])c1)C(C)C,-1.0,i,i,2.1,-5.0,19.5
COc1ccc(OC)c(NC(=O)Cn2cc(C(=O)c3ccco3)c3ccccc32)c1,-12.0,i,i,-5.5,-2.1,8.6
COc1ccc(S(=O)(=O)N2CCCCCC2)cc1C(=O)OCC(=O)NC(C)(C)C,-8.2,i,-4.65*,-1.0,-2.3,9.8
CCc1ccc(S(=O)(=O)/N=C2\C=C(NS(=O)(=O)c3ccccc3)C(=O)c3ccccc32)cc1,·,·,i,·,1.8,0.6
O=[N+]([O-])c1ccc(S(=O)(=O)N2CCN(c3ccc(N4CCOCC4)nn3)CC2)cc1,52.5,i,i,-8.0,-0.9,8.0
Cc1ccc(C(C)C)c(OCc2ccc(C(=O)N/N=C/c3cccc(O)c3O)cc2)c1,111.4*,i,i,90.5*,7.6,3.3
CCOC(=O)C1(CCCc2ccccc2)CCN(C2CCSCC2)CC1,·,·,i,·,9.2*,0.9
O=C(Nc1ccc(Cl)cc1)Nc1nnc(CSCc2ccccc2Cl)s1,36.8,i,i,36.4,-2.2,3.2
CCN1C(=O)C(c2ccc(O)cc2)(c2ccc(O)cc2)c2ccccc21,-5.5,i,i,-0.3,-1.4,4.9
O=C(Cn1ccc(NC(=O)OCc2ccccc2)nc1=O)NCCCn1ccnc1,-9.4,·,i,-5.2,-2.2,3.5
Cc1c(CN2CCCCC2)c(O)n(CCCO)c(=O)c1C#N,-10.2,i,i,-7.5,0.6,3.8
O=S(=O)(c1ccc(NC(=S)N/N=C/c2ccc(O)c(O)c2)cc1)N1CCOCC1,0.9,i,i,0.6,-2.1,-5.2
O=C(NCCN1CCOCC1)c1ccc(/C=C2\Sc3ccccc3N(Cc3ccccc3F)C2=O)cc1,45.7,i,i,-2.4,1.3,1.1
Cc1ccc(NC(=O)C(=Cc2ccc(C(=O)O)cc2)C(=O)Nc2ccc(C)cc2C)c(C)c1,159.1*,i,i,71.4,-0.4,13.0
COc1ccc(CSc2ccc(S(=O)(=O)N3CCCCC3)cn2)cc1F,·,·,-22.5*,·,1.0,0.5
COc1ccccc1N1CCN(c2ncc(C(=O)N3CCN(c4cccc(Cl)c4)CC3)c3ccccc23)CC1,19.6,i,i,88.7*,-0.7,8.5
SMILES,CSC inhib,ANO1 block,TMEM16A act,Beta cell apopt,MC4R barr agon,MC4R antag cAMP
Nc1cccc2c(=O)[nH][nH]c(=O)c12,·,·,i,·,-0.7,-3.4
O=C(Nc1ccc(N2CCN(Cc3ccccc3Cl)CC2)cc1)c1cccnc1,15.4,i,i,78.2*,-0.1,-2.6
COc1ccccc1NC(=O)Cn1cc(C(=O)c2ccco2)c2ccccc21,-10.6,i,i,86.7*,-1.4,14.2
CCOc1ccc(Nc2cc(C)nc(-n3nc(C)cc3C)n2)cc1,57.1,i,i,91.3*,-2.2,-20.4
O=C(COc1ccccc1Cl)Nc1nnc(S(=O)(=O)N2CCCCCC2)s1,-1.5,i,i,-1.0,1.2,-2.4
c1cc(SC2CCCCC2)cc(-c2nc3cnccn3c2NC2CCCCC2)c1,104.2*,·,i,-1.7,-0.3,10.0
Cc1cc(Nc2cccc(Cl)c2)nc(NCc2ccccc2)n1,108.2*,i,i,106.8*,6.5,4.2
Cc1ccc(S(=O)(=O)N/N=C/c2ccc(OC3CSC3)cc2)cc1,27.3,i,i,-1.2,9.5*,-3.2
C=CCn1cccc(/C=C/C(=O)c2ccc(C(C)(C)C)cc2)c1=S,110.6*,i,i,1.2,-3.8,1.1
CCOC(=O)C1=C(CC)Nc2ccccc2N=C1NC(=O)c1ccc(OC)c(S(=O)(=O)N2CCOCC2)c1,·,·,i,·,0.3,11.1
Cc1nn(C)c(C)c1Sc1ccc(Br)cc1,·,25*,i,-0.8,0.6,4.2
CCCCCCSc1ccc([C@@H]2[C@H]3C(=O)N(C)C(=O)[C@H]3[C@]3(C(=O)OC)CCCCN23)cc1OC,-10.0,i,i,9.9,-1.4,-0.8
COCCSc1nnc(NC(=O)Cc2ccc(OC)c(OC)c2)s1,3.4,i,i,-5.9,0.1,18.2
O=c1c2cc(NC(=S)NCCCN3CCC(Cc4ccccc4)CC3)ccc2nc2n1CCCCC2,101.1*,i,i,-2.5,1.1,-6.5
CCC1(CC)C(=O)N(c2ccccc2)C(=N)N(c2ccccc2)C1=O,·,·,i,·,-1.0,-2.5
COc1cccc(-c2sc3ccc(OC)cc3c2-c2ccc(O)cc2)c1,129.4*,·,i,3.8,1.9,3.4
Cc1cc(C)c2oc(C(=O)Nc3ccc(S(=O)(=O)Nc4nccs4)cc3)cc(=O)c2c1,-8.8,i,i,0.3,-1.6,19.6
N#CC1(Nc2ccc(C(=O)O)cc2)CCCC1,·,·,i,·,-1.2,7.3
NNc1nc(-c2ccccc2Cl)nc2sc3c(c12)CCCC3,76.0*,i,i,28.8,-1.1,9.2
Cc1ccc(S(=O)(=O)N2[C@@H](c3cccc(Cl)c3)C(C(=O)O)=CC[C@H]2c2cccc(Cl)c2)cc1,7.1,100*,i,0.5,-2.5,6.0
COc1cccc(CN(CC2CCCO2)S(=O)(=O)c2ccc(-n3cnnn3)c(OC)c2)c1 (stereo unspecified),-7.0,i,i,-10.8,-0.8,2.6
